The target in data set [1] is T1, S. aureus ATCC 43300 Sortase A (Staphylococcus aureus, UniProt Q2FV99).
T1 sequence (Q2FV99 60-206): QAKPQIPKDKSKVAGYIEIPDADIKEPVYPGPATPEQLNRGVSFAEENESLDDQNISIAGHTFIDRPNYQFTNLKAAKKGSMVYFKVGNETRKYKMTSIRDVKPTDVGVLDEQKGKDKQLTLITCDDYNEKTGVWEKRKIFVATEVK
The data set is described as follows: Sortase A activity assay by FRET. The format is biochemical.

Data set [2] deals with S. aureus ATCC 43300. The data set is described as follows: Time-kill kinetics. The format is cell-based, Staphylococcus aureus. The following applies: 2 × MIC; for re-growth of the bacteria: after 24 hours; for log reduction in CFU: within 2 to 4 hours. The gist of the method:
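Culture grown to OD600 0.5 (5 × 10^8 CFU mL−1), then diluted 1000-fold in CA-MHB. Test compound added at 2 × MIC, with ciprofloxacin (2 × MIC) and untreated controls. Incubated at 37 °C with 200 rpm shaking and sampled at 0, 2, 4, 8, 12 and 24 h. Samples plated on MHA for 24 h at 37 °C, and CFU mL−1 determined. Run in triplicate.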

The nature of the next data set: Cytotoxicity assay. The following applies: human, HepG2 cells. The format is cell-based.
The subject of data set [3] is S. aureus ATCC 43300. The experiment in a line: MIC and MBC by micro broth dilution. The data set is classed as cell-based, Staphylococcus aureus.
Data set [4] deals with S. aureus ATCC 43300 biofilm. The data set is described as follows: Biofilm growth inhibition assay. The format is cell-based, Staphylococcus aureus. The following applies: at MIC, 24 hours. The gist of the method: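 S. aureus grown in TSB at 37 °C for 24 h, then diluted 1:100 in TSB with 0.1% glucose. […] Planktonic cells removed, wells PBS-washed, dried 10 min and stained with 0.1% crystal violet (10 min, 25 °C). Stain solubilized in 33% acetic acid (30 min, RT, shaking) and read at A600. Percent inhibition calculated against untreated control, in triplicate with three biological replicates.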

A further data set concerns the target T2, Sortase A (Staphylococcus aureus, UniProt Q2FV99).
T2 sequence (Q2FV99 60-206): T1 sequence (Q2FV99 60-206)
The data set is described as follows: Fluorescence quenching assay. The data set is classed as binding. The note with it: compounds 0 to 128 μg mL^−1.

For data set [5], the system named is S. aureus ATCC 43300 membrane potential. The data set is described as follows: Membrane potential perturbation assay. The data set is classed as cell-based, Staphylococcus aureus. The note with it: MIC and 2 × MIC. The gist of the method:
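Cells pelleted at 2400×g for 10 min and resuspended in PBS at OD600 1.0. DiOC2(3) added to 30 μM final. Cells mixed with test compound at MIC and 2 × MIC. CCCP served as positive control and untreated cells as negative control; n = 3, mean ± SD.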

In data set [6] the test system is S. aureus ATCC 43300. The data set is described as follows: Thigh infection in a neutropenic mouse. The following applies: BALB/C mice, group n = 4, 100 mg kg^−1 oral. The data set is classed as in vivo. The gist of the method: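 Female BALB/c mice, 6–8 weeks old, n = 4 per group, made neutropenic with cyclophosphamide i.p. (150 mg kg−1 on day −4, 100 mg kg−1 on day −1). Right thigh infected i.m. with 5 × 10^5 CFU per mouse. At 4 h, test compound given orally at 100 mg kg−1, alongside vancomycin 100 mg kg−1 oral and a sunflower oil vehicle group. At 24 h, thighs homogenized in PBS and CFU plated on MHA, in triplicate per mouse.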

Data set [7] has as its system S. aureus ATCC 43300 invasion in macrophage (THP1). The data set is described as follows: Macrophage invasion assay. The data set is classed as cell-based, Staphylococcus aureus. The note with it: THP1, MIC and 2 × MIC.
Setting [8] is: Staphylococcus aureus, ATCC43300, 18 h.
[9] abbreviates: Staphylococcus aureus, ATCC43300, 18 h, S. aureus ATCC 43300, MHB, 37 °C, 18 hours.

The source of these data is PMC12188530 (RSC Advances, 2025).

Each structure is given as a SMILES string. ≈ marks a conversion by molar mass, not a printed value. Structures can show the parent of a compound that is named as a salt.

`CCOC(=O)C1=C(COCCN)NC(C)=C(C(=O)OC)C1c1ccccc1Cl` (centres unmarked) [Amlodipine besylate]: 128 µg/mL produced 57% inhibition in data set [1]. In addition, in the data set on S. aureus ATCC 43300 [2], the “log reduction in colony-forming units (CFU) from the initial inoculum” value (from here on “log reduction in colony-forming units”) is at least 3 log and the “time within which the bacteria were eliminated” value fell in the range of 4 to 24 h. The molecule also had a viability at 24 h, 1 × MIC in the data set “Cytotoxicity assay” of 60%. In the data set with S. aureus ATCC 43300 [3] (setting [8]), this molecule had a minimum bactericidal concentration (MBC) of 128 µg/mL. Further, in the data set with S. aureus ATCC 43300 [3] (setting [9]), it took 64 µg/mL to inhibit growth (MIC). In addition, the biofilm growth inhibition in [4] is listed as 40%.

As to `CN(C)CCCN1c2ccccc2Sc2ccc(Cl)cc21` [Chlorpromazine hydrochloride], at 128 µg/mL the inhibition in data set [1] was 49%. In addition, in the data set on S. aureus ATCC 43300 [2], the “log reduction in colony-forming units” value is reported as at least 3 log, the “time within which the bacteria were eliminated” value was 8 to 12 h and the “re-growth of the bacteria” value is “re-growth of the bacteria was observed after 24 hours”. The viability at 24 h, 1 × MIC in the data set “Cytotoxicity assay” stood at 28%. In the data set with S. aureus ATCC 43300 [3] (setting [9]), the MIC stood at 32 µg/mL. Besides, in [4], the biofilm growth inhibition amounted to 93%.

Turning to `CN(C)C(=O)C(CCN1CCC(O)(c2ccc(Cl)cc2)CC1)(c1ccccc1)c1ccccc1` [Loperamide hydrochloride], in data set [1] (FRET assay), the “inhibitory activity against the enzyme (in words)” value is reported as “except loperamide hydrochloride”. For the same molecule, in the data set on S. aureus ATCC 43300 [2], the “log reduction in colony-forming units” value is at least 3 log, the “time within which the bacteria were eliminated” value is 8 to 12 h and the “re-growth of the bacteria” value is on record as “re-growth of the bacteria was observed after 24 hours”. The “dose-dependent quenching of Sortase A fluorescence intensity” value at Sortase A was “except loperamide hydrochloride”. The molecule further gave a viability at 24 h, 1 × MIC in the data set “Cytotoxicity assay” of 84%. Moreover, in the data set on S. aureus ATCC 43300 [3] (S. aureus ATCC 43300, MHB, 37 °C, 18 hours), the minimal inhibitory concentration (MIC) was 64 µg/mL. Further, in the data set with S. aureus ATCC 43300 [3] (setting [8]), the MBC came out at 128 µg/mL. Moreover, the MIC in the data set with S. aureus ATCC 43300 [3] (setting [9]) turned out to be 32 µg/mL. Besides, the membrane potential disruption result in data set [5] is “significant reduction only at 2 × MIC”. In data set [4], this molecule registered a biofilm growth inhibition of 95%.

In the case of `c1ccc2c(c1)Sc1ccccc1N2CC1CN2CCC1CC2` (centres unmarked) [Mequitazine], in data set [1], the inhibition at 128 µg/mL stood at 64%. Besides, in the data set on S. aureus ATCC 43300 [2], the “log reduction in colony-forming units” value is at least 3 log and the “time within which the bacteria were eliminated” value was in the range of 12 to 24 h. Also, the viability at 24 h, 1 × MIC in “Cytotoxicity assay” is 30%. Also, in the data set on S. aureus ATCC 43300 [3] (setting [8]), the MBC was 128 µg/mL (≈ 397 µM) and the MIC was 64 µg/mL (≈ 198 µM). For the same molecule, the biofilm growth inhibition in data set [4] is 95%.

Regarding `CN1CCN(CCCN2c3ccccc3Sc3ccc(Cl)cc32)CC1` [Prochlorperazine dimaleate], the “death during the experiment” value in the data set on S. aureus ATCC 43300 [6] was “One BALB/C died during the experiment”. Moreover, in the data set with S. aureus ATCC 43300 [2], the “re-growth of the bacteria” value is “re-growth of the bacteria was observed after 24 hours” and the “log reduction in CFU” value is reported as around 2 log. In “Cytotoxicity assay”, this molecule came in with a viability at 24 h, 1 × MIC of 86% and a viability at 24 h, 2 × MIC of around 50%. Also, the MIC in the data set on S. aureus ATCC 43300 [3] (setting [9]) came to 32 µg/mL. Also, in data set [4], the biofilm growth inhibition amounted to 67%. Moreover, in [7], the “S. aureus ATCC 43300 invasion of macrophages” value is listed as “successfully reduced MRSA invasion of macrophages at 2 × MIC”.

For `O.O=c1c(O)c(-c2ccc(O)c(O)c2)oc2cc(O)cc(O)c12` [Quercetin hydrate], the “% inhibition” value in [1] (concentration 128 μg mL^−1) is listed as 73%.

Molecule `CN(C)CCCN1c2ccccc2Sc2ccc(C(F)(F)F)cc21` [Triflupromazine hydrochloride] came in with an inhibition at 128 µg/mL in data set [1] of 48%. In the data set on S. aureus ATCC 43300 [2], the “re-growth of the bacteria” value is given as “re-growth of the bacteria was observed after 24 hours” and the “log reduction in CFU” value is around 2 log. In the data set “Cytotoxicity assay”, this molecule displayed a viability at 24 h, 1 × MIC of 63%. Also, the lowest concentration to inhibit growth with S. aureus ATCC 43300 [3] (setting [9]) (MIC) was 32 µg/mL. The molecule further returned a biofilm growth inhibition in [4] of 19%.
